Assay results from ChEMBL document CHEMBL5303300, “EUbOPEN Chemogenomics Library - Multiplex” (2023).
Where “and” joins values, the source holds several entries; their conditions need not be identical. Identical values can stand only once.

System: HEK-293T
Assay: Multiplex assay against HEK293T
Assay type: toxicity, cell-based
Conditions: human, 10 µM, compound concentration 10 uM, number of replicates 2
Outline: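 Cells stained live at seeding with Hoechst33342, BioTracker Green Microtubule Cytoskeleton Dye, MitoTracker Red and Annexin V Alexa Fluor 680 were imaged on a CQ1 microscope at 37°C and 5% CO2 after compound addition. Their classification by CellPathfinder machine-learning gating ran from Hoechst high-intensity objects versus normal cells, to healthy, pyknosed or fragmented nuclei among normal cells, to mitotic or apoptotic among pyknosed cells. Tubulin, mitochondrial-mass and membrane-permeability phenotypes are per cents of healthy-nucleus cells.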

SMILES: C[C@@H]1CC[C@@]2(OC1)O[C@H]1[C@@H](O)[C@H]3[C@@H]4CC[C@H]5C[C@@H](O[C@@H]6O[C@H](CO)[C@H](O[C@@H]7O[C@H](CO)C(O)[C@H](O[C@@H]8OC[C@@H](O)[C@H](O)[C@H]8O)[C@H]7O[C@@H]7O[C@H](CO)[C@H](O)[C@H](O[C@@H]8O[C@H](CO)[C@@H](O)[C@H](O)[C@H]8O)[C@H]7O)[C@H](O)[C@H]6O)[C@H](O)C[C@]5(C)[C@H]4CC[C@]3(C)[C@H]1[C@@H]2C (stereo partly drawn) [DIGITONIN]
- Population Apoptotic (%) (12 h): 61% and 33% and 40% and 57%
- Population Fragmented Nuclei (%) (12 h): 7% and 2% and 3% and 6%
- Population Healthy Nuclei (%) (12 h): 79% and 88% and 83% and 81%
- Population Hoechst High Intensity Objects (%) (12 h): 10% and 5% and 4% and 8%
- Population Membrane Permeable-Phenotype (%) (12 h): 1% and 3%
- Population Mitochondria Different-Phenotype (%) (12 h): 14% and 13% and 16% and 17%
- Population Mitotic Cells (%) (12 h): 38% and 66% and 59% and 42%
- Population Normal (%) (12 h): 89% and 94% and 95% and 91%
- Population Pyknosed Nuclei (%) (12 h): 13% and 8% and 12% and 11%
- Population Tubulin-Different-Phenotype (%) (12 h): 50% and 43% and 44% and 49%
- Total Cell Count (12 h): 558 and 637 and 534 and 641
- Population Apoptotic (%) (24 h): 44% [middle of 4 runs]
- Population Fragmented Nuclei (%) (24 h): 5% and 8% and 2% and 10%
- Population Healthy Nuclei (%) (24 h): 86% and 81% and 90%
- Population Hoechst High Intensity Objects (%) (24 h): 7% and 9% and 6% and 8%
- Population Membrane Permeable-Phenotype (%) (24 h): 3% and 2%
- Population Mitochondria Different-Phenotype (%) (24 h): 4% and 2% and 7% and 3%
- Population Mitotic Cells (%) (24 h): 67% and 34% and 68% and 55%
- Population Normal (%) (24 h): 92% and 90% and 93% and 91%
- Population Pyknosed Nuclei (%) (24 h): 8% and 9% and 6%
- Population Tubulin-Different-Phenotype (%) (24 h): 26% and 22% and 28% and 17%
- Total Cell Count (24 h): 1037 and 963 and 742 and 1134
- Population Apoptotic (%) (48 h): 13% and 14% and 23% and 21%
- Population Fragmented Nuclei (%) (48 h): 13% and 15% and 10% and 17%
- Population Healthy Nuclei (%) (48 h): 83% and 79% and 85% and 80%
- Population Hoechst High Intensity Objects (%) (48 h): 10% and 9% and 11%
- Population Membrane Permeable-Phenotype (%) (48 h): 5% and 3% and 2%
- Population Mitochondria Different-Phenotype (%) (48 h): 0%
- Population Mitotic Cells (%) (48 h): 86% and 85% and 76% and 78%
- Population Normal (%) (48 h): 89% and 90% and 88%
- Population Pyknosed Nuclei (%) (48 h): 3% and 4% and 2%
- Population Tubulin-Different-Phenotype (%) (48 h): 13% and 5% and 14% and 6%
- Total Cell Count (48 h): 2746 and 2725 and 1654 and 2990
